The EternaBench riboswitch data

Test system: MS2 coat protein
Experiment: apparent Kd, MS2 coat protein; higher = weaker binding; RNA-MaP array; FMN 200 µM where present
Procedure, shortened: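 Designs on Illumina sequencing-chip clusters, transcribed by stalled E. coli RNA polymerase, were exposed to SNAP-549-labelled MS2 coat protein in doubling steps from 0.7 or 1.5 nM up to 3 µM, without and then with constant ligand. The buffer held 100 mM Tris-HCl pH 7.5, 80 mM KCl, 4 mM MgCl2, BSA, DTT, yeast tRNA and Tween-20. Apparent Kd values are medians of filtered per-cluster binding-curve fits to green signal normalised to red-channel RNA signal and control-cluster median Fmax.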

[1] = designed as: OFF switch for flavin mononucleotide, no ligand
[2] = ligand present: flavin mononucleotide, designed as: OFF switch for flavin mononucleotide
[3] = designed as: ON switch for flavin mononucleotide, no ligand
[4] = ligand present: flavin mononucleotide, designed as: ON switch for flavin mononucleotide

Sequence	apparent Kd [1] [nM]	apparent Kd [2] [nM]	apparent Kd [3] [nM]	apparent Kd [4] [nM]
AAGGAUAGAGGAUAUACAUAGAUACAGAUUCGUGUAGAACUACAUGAGGAUCACCCAUGUAGAAGGCUAUCCUA	16.8	46		
CUGCUGGAGCUUUGCUUUAGUCGUACAUGAGGAUCACCCAUGUAGGAUAUGGUGGGCUUUGCUUACUAGAAGGAUAGAGUGGUC	49.9	36.3		
GAGUACUUAGGAUAUACAUGAGGAUCACCCAUGUCUAGGCGGCGCUGGGUCCCUCGCAGUAGAAGGAAGCGCUG	24.6	42.3		
AAAAUGUAAGGAUAUAGCCGGAACCCAGGGUUUGGACCCGGCUAGAAGGUACAUGAGGAUCACCCAUGUAAGAA	17.2	22.8		
UGAUAGGACAGAGGAUAUACGUGCUAGAGAUACUAGCUAAUAAUCCUUACAUGAGGAUCACCCAUGUAGAAGGCUGUCCUAUCU	19.5	45.5		
GGUCGUCCCAUUAACAUGAGGAUCACCCAUGUCAAAAGACAUGAGGAUAUGCAUCCUAAUUGGAUGCAGAAGGCAUGGACGACC			1060	87.7
UUGGAGUACGUAGGAUAUGUAGGAUAUUCCUACAUGAGGAUCACCCAUGUUAGCAUGGAAGAAGGACAGAAGGACGUGCUCCAU			1120	15.1
GUUUAGUGAGGAUAUGUGGCUUCGAUCGUGAGAUCGAGGCUACAGAAGGCACAUGAGGAUCACCCAUGUUCCUU	14.4	51.6		
AAUAUGUUGCAGAAGGCCAUGUUGUGGUAGUACCUCAUGACAUGAGGAUCACCCAUGUUUGUGUUGGAGGAUAUGCAAUAUAUU	37.7	201		
ACAUGAGGAUCACCCAUGUUAUCAGGGACUUCAAUUAUUUCUAGAAGGCUGUUUUCUUGUAAGUCAGAGGAUAUAGAAUUAAAU	14	15.1		
UGUAAUAUUAUAGGAUAUGGUUACGAUACGUAACCAGAAGGGUGAUUAUACUAUAAUCUAUACAUGAGGAUCACCCAUGUUUAU			205	110
AAUUAACUCACAGGAUAUAGCAGAGGUCGCGUAAACUUACAGGCGACGAGGCUAGAAGGGUGACCACAUGAGGAUCACCCAUGU			648	98.8
AGUUGGCGAGGAUAUACAUGAGGAUCACCCAUGUGAGAGAAAAAAAGGAGAAAAAAAAGUAGAAGGCGCUGACA	37.5	120		
AACAGCUCGUCAGGAUAUAUAUACUUAUAUUGUAUUUAUGUACAUGAGGAUCACCCAUGUUGUUAGUAGAAGGGACGAGCUGAA	7.61	7.16		
UGGUACAUGGGAGGAUAUGGGAUGAUAACAUGAGGAUCACCCAUGUUAAAGAUGCCGAGAGGCAACUAGAAGGCCCAUGUACCU			281	62.4
CCUAUGUGAGGAUAUGGUGUUGGCCACAAGGAAAAGCUCCUCCAGAAGGCACAUGAGGAUCACCCAUGUCGUGG	21.5	115		
GCUGUGGCAUGAGGAUAUGGUCACGUUUCGUGACCAGAAGGCAUGUCAAUAGACAUGAGGAUCACCCAUGUAGUUAACACAGCA			497	41.9
UUAUUUAGGUAGGAUAUCGAUACCAAUCCCUAUCGAGAAGGGUCUACAUGAGGAUCACCCAUGUUAGCAUGUUU	20.1	21.1		
AAAUUGUCAGGAUAUCCUGCUAUACGCAAUAUGUAUUCACGGGAGAAGGGACAUGAGGAUCACCCAUGUUUGAA	21.5	30		
CGCUAAUUAAUUAUAUUAAUUGUACAGGAUAUGUAACAUGAGGAUCACCCAUGUAUUGGGUUUAAACAGAAGGGUAUAUUAGCG	425	112		
AUACUUAAUGAAGGAUAUCUCAGCAUAAACCUGAGAGAAGGUCAUUGUUACAUGAGGAUCACCCAUGUUGUAGUUAAUGGGUAA	421	413		
GGUGCGUUUGUGAGGAUAUGCUGGUCCUUGGUUCGGCAGAAGGCACAUGAGGAUCACCCAUGUGGUGUCGUUCC	15	23.3		
GGUGCGUGUGUGAGGAUAUGCUGGUCCUUGGCUCGGCAGAAGGCACAUGAGGAUCACCCAUGUGGUGUCGUGCC	22.8	49.8		
UGUCAUAUAUAGAAGGGUAGUAGGGUAUUACAUGAGGAUCACCCAUGUAUUAUAGGAUAUGUGUAUAGUUUUUAUUCAAGUAUA	22.8	17		
GAGUGGAAGGCCGCUACAUGAGGAUCACCCAUGUGCUAAGCACAGGAUAUCGCGCUGGCCCGGCGCGAGAAGGGUGACGGCCUG			674	324
CCGGCUGCUGUGAGGAUAUGCCUGUGGGUCCGCGGGCAGAAGGCACAUGAGGAUCACCCAUGUCCUGCGGUCCC	27.1	28.3		
CUCUUGAGUCAGGAUAUCGUGAGGCUAAUAAUACGAGAAGGGACAACAUGAGGAUCACCCAUGUGGUCGAAGAG	32.9	78.3		
AUAAGCUCGUCAGGAUAUGCAACACUGUGUAAGCAGUGUGGUAUGAUCACAUGAGGAUCACCCAUGUAGAAGGGACGAGCUUAU	6.53	26.9		

Sequence	apparent Kd [1] [nM]	apparent Kd [2] [nM]	apparent Kd [3] [nM]	apparent Kd [4] [nM]
CACGGAAACGUGAAACGUAGCAUACGAGAAGGCUGAUCCACGACAUGAGGAUCACCCAUGUAGUUAGAGGAUAUUGGAUGCUAC			57.7	12.2
AAGAAGGACGCAGGAUAUCCAGGACCUCCCGCAGGAGAAGGGCGAGACAUGUGGAUCACCCAGACAUGAGGAUCACCCAUGUAG	22.5	21		
CGAUAAAGGUGAGGAUAUGAGAAUAGAAAGAAAUCAGAAGGCACACAUGAGGAUCACCCAUGUGAGUUCUCGAGAUUACAUGGU	15.5	17.9		
AUUGUUUUCAUAGGAUAUUGACAUUUAUUUAUUCAAGAAGGAUGAUUACAUGAGGAUCACCCAUGUUAUUAUGGAUUAACUAGU	23.7	43.2		
AUUUAAAUGUCAGGAUAUGGUAGUUUAUACUUAUUAGAAGGGAUAAUUAUACUCAAGUACAUGAGGAUCACCCAUGUUAAAUCA			21.9	21.5
ACGCUUUAUGUAGGAUAUUCAGAGAAAGAGAAAGAAGAAGGACAUGAGGAUCACCCAUGUAAGAAGUAGAUAGAGAUGAUACAU	76.4	66.1		
UCAGGAGUCACAGGAUAUCCGGCAUAGCAUACAGGAGAAGGGUGAUCACGAGCACAUGAGGAUCACCCAUGUGACAUUUGUGGA			96.3	83.3
CGCUACUACCAGAAGGACAUGAGGAUCACCCAUGUAGGAUAUGGGUUACACGUUCCUGUGUAUUGUUACUACGCUACGUAUGCG			168	11.9
AAAAGAAUAAAAGGAUAUAGGAAAGGAAGUGUACUAGAAGGUUUGUUAACAUGAGGAUCACCCAUGUGCUCAGACACAGGGUGC	124	167		
GAGUGACAUGAGGAUCACCCAUGUGAGGAUAUCGGCCGGACCUUGUUAGCUUCCACCGCGAGAAGGCACAUCGG	23.3	27.9		
AUAUUCUAGAUAGGAUAUACUGAGGUUGAAUGGGUAGAAGGAUCGUGAGAGUGGACUACAUGAGGAUCACCCAUGUUGUUUAUU			61.6	59
GGGCGUGAAGGAUAUACAUGAGGAUCACCCAUGUGGGAGGAGAAUGGUGAGGAGGCUGGUAGAAGGUCAGGAGG	47.9	45.8		
GGGUACAUCGGAGGAUAUCAUGUAAAUACAUGAGGAUCACCCAUGUCGAUGGAGACAUCGGAGAUUGAGAAGGCGGAUGUACCG			309	23.1
CUUUCGUGAGGAUAUCAGUAGUAAAAUAAUAAAAUUACUACUGAGAAGGCACAUGAGGAUCACCCAUGUUCCUC	24.4	134		
UUUGAUUAAGUGAGGAUAUACUGUUUGUAUUGAUUGUAGAAGGUACAUGAGGAUCACCCAUGUUUAGUAUUUAU	20.5	20		
AGAUUUGUACAUGAGGAUCACCCAUGUUAAUAGGUGGUUGUCAGAAGGCAUUAAUAGAGAUUUAAUGAGGAUAUGAAUUAACAA			903	593
CAGACCGGCGCAGGAUAUGUCGACAUGAGGAUCACCCAUGUAAGCCUCGUCUGGUCCGGUGUGUGACAGAAGGGUGUCGGCCAA	13.1	38.1		
GUGAUCGACAUGAGGAUCACCCAUGUGGAUUCGUUGAGCGGCAGAAGGCGAUGUAGAAAAGAACUCGAGGAUAUGCACGUGUCA			7.22	6.76
CCUCAUGGUCGAGGAUAUAUAACGUGGAACGUAAUAGAAGGCGACAUGAGGAUCACCCAUGUAGCGUCCACUGGAGUCGCGCGG	119	62.2		
GAAAAGUAAGGAUAUGCACACAGUGAGGAAACUCACUGUGUGCAGAAGGUACAUGAGGAUCACCCAUGUUUCUC	38.1	187		
GGUCGUCAAGUCAGGAUAUCGUUUAGUCGGUGUAACGAGAAGGGACAUGAGGAUCACCCAUGUCGUCUCAUCAG	18.8	25.8		
UGAUAGGACAGAGGAUAUGCUGAUAGGAUCUACUAUCGAAGAAUCCUCACAUGAGGAUCACCCAUGUAGAAGGCUGUCCUAUCU	12	143		
UAUACUUACGAAGGAUAUGGUUACAUGAGGAUCACCCAUGUAUGUAUAUUGAUCUUGUAUUUUAACCAGAAGGUCGUGAGUAUA	143	114		
AGUGUGUGGCAGGAUAUUCCGGUCGUGAGUCGGGAAGAAGGGUCUACAUGAGGAUCACCCAUGUGAGCGGUUGA	317	360		
GGGUGACAUGAGGAUCACCCAUGUCAGGAUAUGCUUGAGCUUGAGAAAUCGAGUUCGAGUAGAAGGGACUGCCC	47.3	72.3		
AAGAAACAUGAGGAUCACCCAUGUAAAUUCAAGAGAGGAUAUCGUACAUGGAAGAUUCAACGAGAAGGCUCUAGAA			36.5	18.4
ACGUGUCGUGUAGGAUAUGACACAGGAAACUGGUCAGAAGGACAUGAGGAUCACCCAUGUAGAGUGUUUAAGGAUGACGUAUGC	46.9	161		
